Measurements taken from ChEMBL document CHEMBL4004807 (J Med Chem, 2017).

Tests used:
Plasma [1] = experiment: Drug metabolism in po dosed rat plasma assessed as ralinepag formation; format: ADME, organism-based; details: in vivo
[2] = Drug level in bile-duct cannulated rat bile treated with 2-(((1r,4r)-4-(((4-chlorophenyl)(phenyl)carbamoyloxy)methyl)cyclohexyl)methoxy)acetic acid; format: ADME; details: in vivo
Plasma [3] = experiment: Drug level in bile-duct cannulated rat plasma treated with 2-(((1r,4r)-4-(((4-chlorophenyl)(phenyl)carbamoyloxy)methyl)cyclohexyl)methoxy)acetic acid; format: ADME, cell-free
[4] = Drug degradation in simulated gastric fluid after 3 hrs
Summary of the method: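 Incubated in simulated gastric fluid at room temperature for 3 h; conversion to parent monitored.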

O=C(COC[C@H]1CC[C@H](COC(=O)N(c2ccccc2)c2ccc(Cl)cc2)CC1)NCCS(=O)(=O)O
Drug metabolism (Plasma [1]): Metabolite_Detected | Drug metabolism [2]: Metabolite_Detected | Drug metabolism (Plasma [3]): Metabolite_Detected | Drug degradation [4]: Metabolite_Notdetected
